≈ marks a conversion by molar mass, not a printed value. Calls of active or inactive are those of the source. No cut-off for these calls is given here. Some results are limits rather than exact numbers.

Experimental findings from ChEMBL document CHEMBL1149642, “Molecular design of anti-MRSA agents based on the anacardic acid scaffold” (2007) are described below.

The test system of one assay is Staphylococcus aureus. Briefly: Antibacterial activity against methicillin-resistant Staphylococcus aureus ATCC 33592 by broth dilution method. It is filed as functional. The method, boiled down:
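Two-fold serial broth dilution in NYG broth (0.8% nutrient broth, 0.5% yeast extract, 0.1% glucose). Compound dilutions made in DMF and added 1:100 to broth. Inoculum was an overnight culture added at 1:100. Incubated at 37 °C for 48 h. MIC taken as the lowest concentration with no visible growth. Top concentration tested was 200 (solubility limit).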
On the technique in general: In broth dilution the organism is exposed to a series of concentrations in liquid medium.

The test system of a further assay is Escherichia coli. Description: Antibacterial activity against Escherichia coli ATCC 9637. The format is functional, organism-based. The method, boiled down:
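Two-fold serial broth dilution in NYG broth (0.8% nutrient broth, 0.5% yeast extract, 0.1% glucose); compound dilutions in DMF, 30 µL added to 3 mL broth, inoculated with 30 µL overnight culture; 37 °C, 48 h; MIC = lowest concentration with no visible growth; top concentration 200 µg/mL (solubility-limited).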

One may read the MIC as the least concentration at which growth counts as inhibited. Higher therefore signals a less susceptible organism. `O=C(O)c1c(O)cccc1CCC1CCCCC1` had an MIC in the assay on Staphylococcus aureus of 12.5 µg/mL (≈ 50.3 µM). Also, the outcome with Escherichia coli was inactive.

In the assay with Staphylococcus aureus, `O=C(O)c1c(O)cccc1CCc1ccc(O)cc1O` gave an MIC of over 200 µg/mL. Also, in the assay on Escherichia coli, the result was inactive. On the same counts, the results for `C=CC/C=C\C/C=C\CCCCCCCc1cccc(O)c1C(=O)OC` are over 800 µg/mL and “inactive”. The corresponding values for `CC(C)CCCC(C)CCCc1cccc(O)c1C(=O)O` (configuration not stated) are 0.39 µg/mL (≈ 1.33 µM) and “inactive”. The corresponding values for `O=C(O)c1c(O)cccc1CC1CCCCCCC1` are 12.5 µg/mL (≈ 47.6 µM) and “inactive”. In the case of `O=C(O)c1c(O)cccc1CC1CCCCC1`, the MIC against Staphylococcus aureus turned out to be 25 µg/mL (≈ 107 µM). Besides, the outcome in the assay with Escherichia coli was inactive. The corresponding values for `O=C(O)c1c(O)cccc1CCc1cc(O)ccc1O` are 100 µg/mL (≈ 365 µM) and “inactive”. On the same counts, the results for `O=C(O)c1c(O)cccc1CC1CCCCCCCCCCC1` are 0.39 µg/mL (≈ 1.22 µM) and “inactive”. The corresponding values for `CCCCCC/C=C/CCCCCCCc1cccc(O)c1C(=O)O` are 6.25 µg/mL (≈ 18 µM) and “inactive”. For the compound `O=C(O)c1c(O)cccc1CCc1cc(O)c(O)cc1O`, the MIC in the assay with Staphylococcus aureus was over 200 µg/mL. Further, the outcome with Escherichia coli was inactive. The corresponding values for `O=C(O)c1c(O)cccc1CCc1ccccc1` are 100 µg/mL (≈ 413 µM) and “inactive”. Consider `O=C(O)c1c(O)cccc1CCc1ccc(O)cc1`, for which inhibition of growth in the assay on Staphylococcus aureus (MIC) required 50 µg/mL (≈ 194 µM). The result in the assay on Escherichia coli was inactive. As to `CCCCCCCCCOC(=O)c1ccccc1O`, the outcome in the assay with Staphylococcus aureus was inactive. For `CCCCC(C)Cc1cccc(O)c1C(=O)O` (configuration not stated), in the assay with Staphylococcus aureus, the minimum inhibitory concentration (MIC) is 50 µg/mL (≈ 212 µM). Further, in the assay with Escherichia coli, the result was inactive. In turn, `O=C(O)c1c(O)cccc1CCc1ccc(O)c(O)c1` displayed an MIC against Staphylococcus aureus of 100 µg/mL (≈ 365 µM). The outcome in the assay with Escherichia coli was inactive. The corresponding values for `O=C(O)c1c(O)cccc1CCCCc1ccccc1` are 25 µg/mL (≈ 92.5 µM) and “inactive”.

Consider `C=CC/C=C\C/C=C\CCCCCCCc1cccc(OC(C)=O)c1C(=O)O`, for which the MIC against Staphylococcus aureus was over 800 µg/mL. For the same compound, the result in the assay with Escherichia coli was inactive. The compound `O=C(O)c1c(O)cccc1CC1CCCC1` displayed an MIC in the assay on Staphylococcus aureus of 100 µg/mL (≈ 454 µM). Besides, in the assay with Escherichia coli, the outcome was inactive. On the same counts, the results for `CCCCCC(CC)Cc1cccc(O)c1C(=O)O` (configuration not stated) are 6.25 µg/mL (≈ 23.6 µM) and “inactive”.
